According to ChEMBL document CHEMBL3352113, “Cytoprotective pyridinol antioxidants as potential therapeutic agents for neurodegenerative and mitochondrial diseases” (Bioorg Med Chem, 2014):
Active and inactive are the calls of the source. No cut-off for these calls is given here.

System: Lymphocyte
Assay: Inhibition of oxidative stress-induced mitochondrial membrane depolarization in diethyl maleate-treated human lymphocytes obtained from FRDA patient assessed as cells with intact mitochondrial membrane potential at 250 nM pretreated for 16 hrs using TMRM by FACS analysis (reference value: 95%)
Assay type: functional
Design: scale not given: the % may be the effect or the level left
Conditions: not given

SMILES	Activity [%]
Cc1c(N(C)C)nc(CCCCCCCCCCO)c(O)c1C	36
CCCCCCCCCCCCCCCCc1c(C)c(N(C)C)nc(C)c1O	83

System: Lymphocyte
Assay: Cytoprotective activity in human lymphocytes obtained from Leigh's syndrome patient assessed as viable cells at 0.1 uM after 16 hrs by trypan blue exclusion assay
Assay type: functional
Conditions: read-out: Activity
Procedure, shortened: (§1)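 Lymphocytes from FRDA or Leigh's syndrome patients, grown in RPMI-1640 with 15% fetal calf serum and 2 mM glutamine, kept in log phase. Test agents at 0.1, 0.5 and 2.5 µM; diethyl maleate (DEM) added to deplete glutathione and induce oxidative stress. Viability expressed relative to untreated cells (100%). Values are mean ± SD/SEM as tabulated.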

SMILES	viability at 0.1 µM [%]
Cc1c(N(C)C)nc(CCCCCCCCCCO)c(O)c1C	20
CCCCCCCCCCCCCCCCc1c(C)c(N(C)C)nc(C)c1O	11

Species on record: Bos taurus
Assay: Inhibition of bovine heart mitochondrial NADH oxidase complex I/III/IV assessed as remaining activity by spectrophotometry relative to untreated control
Conditions: not given

SMILES	inhibition
Cc1c(N(C)C)nc(CCCCCCCCCCO)c(O)c1C	Dose-dependent effect
CCCCCCCCCCCCCCCCc1c(C)c(N(C)C)nc(C)c1O	Dose-dependent effect

Species on record: Bos taurus
Assay: Inhibition of bovine heart mitochondrial NADH oxidase complex I/III/IV assessed as remaining activity at 5 uM by spectrophotometry relative to untreated control
Conditions: not given

SMILES	Activity [%]
Cc1c(N(C)C)nc(CCCCCCCCCCO)c(O)c1C	9
CCCCCCCCCCCCCCCCc1c(C)c(N(C)C)nc(C)c1O	93

System: Lymphocyte
Assay: Increase in ATP production in CoQ10-deficient lymphocytes (unknown origin) assessed as cellular ATP level at 25 uM after 48 hrs using luciferin-luciferase reaction by bioluminescence assay relative to control
Assay type: functional
Conditions: not given
Procedure, shortened: (§2)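 CoQ10-deficient lymphocyte line GM17932 grown in glucose-free RPMI 1640 with 25 mM galactose, 2 mM glutamine and 10% dialyzed FBS, forcing oxidative phosphorylation. Incubated with compounds at 5, 10 or 25 µM for 48 h. Total intracellular ATP measured by luciferin–luciferase reaction, expressed as % of untreated control.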

SMILES	Activity [%]
Cc1c(N(C)C)nc(CCCCCCCCCCO)c(O)c1C	3
CCCCCCCCCCCCCCCCc1c(C)c(N(C)C)nc(C)c1O	37

Species on record: Bos taurus
Assay: Inhibition of bovine heart mitochondrial NADH oxidase complex I/III/IV assessed as remaining activity at 10 uM by spectrophotometry relative to untreated control
Conditions: not given

SMILES	Activity [%]
Cc1c(N(C)C)nc(CCCCCCCCCCO)c(O)c1C	6
CCCCCCCCCCCCCCCCc1c(C)c(N(C)C)nc(C)c1O	86

System: Lymphocyte
Assay: Cytoprotective activity in human lymphocytes obtained from Leigh's syndrome patient assessed as viable cells at 2.5 uM after 16 hrs by trypan blue exclusion assay
Assay type: functional
Conditions: read-out: Activity
Procedure, shortened: as §1

SMILES	viability at 2.5 µM [%]
Cc1c(N(C)C)nc(CCCCCCCCCCO)c(O)c1C	74
CCCCCCCCCCCCCCCCc1c(C)c(N(C)C)nc(C)c1O	85

System: Lymphocyte
Assay: Cytoprotective activity in human lymphocytes obtained from FRDA patient assessed as viable cells at 0.1 uM after 16 hrs by trypan blue exclusion assay
Assay type: functional
Conditions: read-out: Activity
Procedure, shortened: as §1

SMILES	viability at 0.1 µM [%]
Cc1c(N(C)C)nc(CCCCCCCCCCO)c(O)c1C	17
CCCCCCCCCCCCCCCCc1c(C)c(N(C)C)nc(C)c1O	52

Species on record: Bos taurus
Assay: Inhibition of bovine heart mitochondrial NADH oxidase complex I/III/IV assessed as remaining activity at 1 uM by spectrophotometry relative to untreated control
Conditions: not given

SMILES	Activity [%]
Cc1c(N(C)C)nc(CCCCCCCCCCO)c(O)c1C	27
CCCCCCCCCCCCCCCCc1c(C)c(N(C)C)nc(C)c1O	95

System: Lymphocyte
Assay: Inhibition of ROS generation in diethyl maleate-treated human lymphocytes obtained from FRDA patient compound pretreated for 16 hrs using DCFH-DA by FACS analysis
Assay type: functional, cell-based
Conditions: not given
Procedure, shortened: (§3)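 FRDA lymphocytes pretreated with compounds at 100, 250 and 500 nM for 16 h, then given DEM for 80 min to raise ROS. Stained with DCFH-DA for 15 min, then DCF fluorescence read by flow cytometry. Reported as % ROS scavenging; mean ± SEM of three experiments run in duplicate.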

SMILES	inhibition
CCCCCCCCCCCCCCCCc1c(C)c(N(C)C)nc(C)c1O	Dose-dependent effect

System: Lymphocyte
Assay: Inhibition of ROS generation in diethyl maleate-treated human lymphocytes obtained from FRDA patient compound pretreated at 100 to 500 nM for 16 hrs using DCFH-DA by FACS analysis
Assay type: functional, cell-based
Conditions: not given
Procedure, shortened: as §3

SMILES	inhibition
Cc1c(N(C)C)nc(CCCCCCCCCCO)c(O)c1C	inactive
CCCCCCCCCCCCCCCCc1c(C)c(N(C)C)nc(C)c1O	Active

System: Lymphocyte
Assay: Increase in ATP production in CoQ10-deficient lymphocytes (unknown origin) assessed as cellular ATP level at 10 uM after 48 hrs using luciferin-luciferase reaction by bioluminescence assay relative to control
Assay type: functional
Conditions: not given
Procedure, shortened: as §2

SMILES	Activity [%]
Cc1c(N(C)C)nc(CCCCCCCCCCO)c(O)c1C	20
CCCCCCCCCCCCCCCCc1c(C)c(N(C)C)nc(C)c1O	80

System: Lymphocyte
Assay: Cytoprotective activity in human lymphocytes obtained from FRDA patient assessed as viable cells after 16 hrs by trypan blue exclusion assay
Assay type: functional, cell-based
Conditions: not given
Procedure, shortened: as §1

SMILES	Activity
Cc1c(N(C)C)nc(CCCCCCCCCCO)c(O)c1C	Dose-dependent effect
CCCCCCCCCCCCCCCCc1c(C)c(N(C)C)nc(C)c1O	Dose-dependent effect

System: Lymphocyte
Assay: Inhibition of oxidative stress-induced mitochondrial membrane depolarization in diethyl maleate-treated human lymphocytes obtained from FRDA patient assessed as cells with intact mitochondrial membrane potential at 100 nM pretreated for 16 hrs using TMRM by FACS analysis (reference value: 95%)
Assay type: functional
Design: scale not given: the % may be the effect or the level left
Conditions: not given

SMILES	Activity [%]
Cc1c(N(C)C)nc(CCCCCCCCCCO)c(O)c1C	24
CCCCCCCCCCCCCCCCc1c(C)c(N(C)C)nc(C)c1O	62

System: Lymphocyte
Assay: Inhibition of oxidative stress-induced mitochondrial membrane depolarization in diethyl maleate-treated human lymphocytes obtained from FRDA patient assessed as cells with intact mitochondrial membrane potential pretreated for 16 hrs using TMRM by FACS analysis
Assay type: functional, cell-based
Conditions: not given

SMILES	inhibition
CCCCCCCCCCCCCCCCc1c(C)c(N(C)C)nc(C)c1O	Dose-dependent effect

System: not listed separately
Assay: Metabolic stability in bovine liver microsomes at 25 uM after 30 mins by reverse phase HPLC analysis
Assay type: ADME, Bos taurus
Conditions: cattle, read-out: Stability
Procedure, shortened: (§4)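 Compounds incubated 30 min with activated bovine liver microsomes. Remaining parent compound quantified by reversed-phase HPLC and expressed as % recovered; mean ± SD.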

remaining at 0.5 h, 25 µM [%]	SMILES
70	CCCCCCCCCCCCCCCCc1c(C)c(N(C)C)nc(C)c1O

System: Lymphocyte
Assay: Cytoprotective activity in human lymphocytes obtained from FRDA patient assessed as viable cells at 0.5 uM after 16 hrs by trypan blue exclusion assay
Assay type: functional
Conditions: read-out: Activity
Procedure, shortened: as §1

SMILES	viability at 0.5 µM [%]
Cc1c(N(C)C)nc(CCCCCCCCCCO)c(O)c1C	28
CCCCCCCCCCCCCCCCc1c(C)c(N(C)C)nc(C)c1O	75

System: Lymphocyte
Assay: Inhibition of lipid peroxidation in diethyl maleate-treated human lymphocytes obtained from FRDA patient at 100 to 250 nM after 16 hrs using C11-BODIPY581/591 by FACS analysis
Assay type: functional, cell-based
Conditions: not given
Procedure, shortened: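 FRDA lymphocytes depleted of glutathione with DEM, probed with C11-BODIPY581/591. Green (oxidized) fluorescence read by flow cytometry at 490/510 nm. Median mean fluorescence taken relative to untreated control and converted to % lipid peroxidation scavenging; mean ± SEM, n = 3.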

SMILES	inhibition
Cc1c(N(C)C)nc(CCCCCCCCCCO)c(O)c1C	inactive
CCCCCCCCCCCCCCCCc1c(C)c(N(C)C)nc(C)c1O	Active

System: not listed separately
Assay: Drug metabolism in bovine liver microsomes at 25 uM after 30 mins by reverse phase HPLC analysis
Assay type: ADME, Bos taurus
Conditions: cattle, read-out: Drug metabolism
Procedure, shortened: as §4

metabolised at 0.5 h, 25 µM [%]	SMILES
60	Cc1c(N(C)C)nc(CCCCCCCCCCO)c(O)c1C
20	CCCCCCCCCCCCCCCCc1c(C)c(N(C)C)nc(C)c1O

System: Lymphocyte
Assay: Cytoprotective activity in human lymphocytes obtained from Leigh's syndrome patient assessed as viable cells after 16 hrs by trypan blue exclusion assay
Assay type: functional, cell-based
Conditions: not given
Procedure, shortened: as §1

SMILES	Activity
Cc1c(N(C)C)nc(CCCCCCCCCCO)c(O)c1C	Dose-dependent effect
CCCCCCCCCCCCCCCCc1c(C)c(N(C)C)nc(C)c1O	Dose-dependent effect

System: Lymphocyte
Assay: Increase in ATP production in CoQ10-deficient lymphocytes (unknown origin) assessed as cellular ATP level at 5 uM after 48 hrs using luciferin-luciferase reaction by bioluminescence assay relative to control
Assay type: functional
Conditions: not given
Procedure, shortened: as §2

SMILES	Activity [%]
Cc1c(N(C)C)nc(CCCCCCCCCCO)c(O)c1C	50
CCCCCCCCCCCCCCCCc1c(C)c(N(C)C)nc(C)c1O	96

System: Lymphocyte
Assay: Cytoprotective activity in human lymphocytes obtained from FRDA patient assessed as viable cells at 2.5 uM after 16 hrs by trypan blue exclusion assay
Assay type: functional
Conditions: read-out: Activity
Procedure, shortened: as §1

SMILES	viability at 2.5 µM [%]
Cc1c(N(C)C)nc(CCCCCCCCCCO)c(O)c1C	87
CCCCCCCCCCCCCCCCc1c(C)c(N(C)C)nc(C)c1O	84

System: Lymphocyte
Assay: Inhibition of oxidative stress-induced mitochondrial membrane depolarization in diethyl maleate-treated human lymphocytes obtained from FRDA patient assessed as cells with intact mitochondrial membrane potential at 500 nM pretreated for 16 hrs using TMRM by FACS analysis (reference value: 95%)
Assay type: functional
Design: scale not given: the % may be the effect or the level left
Conditions: not given

SMILES	Activity [%]
Cc1c(N(C)C)nc(CCCCCCCCCCO)c(O)c1C	50
CCCCCCCCCCCCCCCCc1c(C)c(N(C)C)nc(C)c1O	91

System: Lymphocyte
Assay: Cytoprotective activity in human lymphocytes obtained from Leigh's syndrome patient assessed as viable cells at 0.5 uM after 16 hrs by trypan blue exclusion assay
Assay type: functional
Conditions: read-out: Activity
Procedure, shortened: as §1

SMILES	viability at 0.5 µM [%]
Cc1c(N(C)C)nc(CCCCCCCCCCO)c(O)c1C	36
CCCCCCCCCCCCCCCCc1c(C)c(N(C)C)nc(C)c1O	56
